Data published in publication PMC5292677 (Leukemia, 2016).

Tested on: patients with myelofibrosis
Assay: Phase I safety: drug-related adverse events, DLTs, tolerability
Format: in vivo, human
Procedure, shortened: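 Design was 3+3 dose escalation of oral test compound QD (75–400 mg) or BID (100–400 mg) in 28-day cycles. AEs were graded by CTCAE v4.0 with causality, alongside labs, ECGs, vital signs and physical exams. A DLT was grade 4 cytopenia, other grade 3/4 hematologic toxicity, or grade 3/4 non-hematologic toxicity, excluding manageable GI events. The population was all patients dosed ≥1 time.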

[1] = baseline platelet count <100 × 10^9/l
[2] = baseline platelet count <100 × 10^9/l (n=16)
[3] = baseline platelet count ⩾100 × 10^9/l
[4] = baseline platelet count ⩾100 × 10^9/l (n=32)

## C[C@H](Nc1cc(-c2cnn(C)c2)cc(Nc2cnccn2)n1)c1ccc(F)cc1 [NS-018]
300 mg QD
  Cases of anemia (grade 2): 1 case
  Rate of discontinuations owing to AEs: 13%
300 mg QD (n=16)
  Drug-related anemia, Grade 1/2: 1 (6) n (%)
  Drug-related anemia, all grades: 1 (6) n (%)
  Drug-related diarrhea, all grade: 2 (13) n (%)
  Drug-related diarrhea, grade 3 or 4: 0 n (%)
  Drug-related dizziness, all grade: 3 (19) n (%)
  Drug-related dizziness, grade 3 or 4: 1 (6) n (%)
  Drug-related esophageal reflux, all grade: 1 (6) n (%)
  Drug-related esophageal reflux, grade 3 or 4: 0 n (%)
  Drug-related headache, all grade: 2 (13) n (%)
  Drug-related headache, grade 3 or 4: 0 n (%)
  Drug-related nausea, all grade: 0 n (%)
  Drug-related paresthesia, all grade: 1 (6) n (%)
  Drug-related paresthesia, grade 3 or 4: 0 n (%)
  Drug-related thrombocytopenia, Grade 1/2: 0 n (%)
  Drug-related thrombocytopenia, Grade 3: 2 (13) n (%)
  Drug-related thrombocytopenia, Grade 4: 1 (6) n (%)
  Drug-related thrombocytopenia, all grades: 3 (19) n (%)
  Drug-related vomiting, all grade: 1 (6) n (%)
  Drug-related vomiting, grade 3 or 4: 0 n (%)
  Drug-related weight increased, all grade: 0 n (%)
300 mg QD cohort
  Drug-related grade 3 dyspnea: 6%
400 mg BID
  Patients who discontinued owing to AEs (beyond DLT): 2 patients
400 mg BID (n=8)
  Drug-related anemia, Grade 1/2: 1 (13) n (%)
  Drug-related anemia, Grade 3: 1 (13) n (%)
  Drug-related anemia, Grade 4: 0 n (%)
  Drug-related anemia, all grades: 2 (25) n (%)
  Drug-related diarrhea, all grade: 1 (13) n (%)
  Drug-related diarrhea, grade 3 or 4: 0 n (%)
  Drug-related dizziness, all grade: 2 (25) n (%)
  Drug-related dizziness, grade 3 or 4: 1 (13) n (%)
  Drug-related esophageal reflux, all grade: 0 n (%)
  Drug-related headache, all grade: 1 (13) n (%)
  Drug-related headache, grade 3 or 4: 0 n (%)
  Drug-related nausea, all grade: 0 n (%)
  Drug-related paresthesia, all grade: 0 n (%)
  Drug-related thrombocytopenia, Grade 1/2: 0 n (%)
  Drug-related thrombocytopenia, Grade 3: 1 (13) n (%)
  Drug-related thrombocytopenia, Grade 4: 0 n (%)
  Drug-related thrombocytopenia, all grades: 1 (13) n (%)
  Drug-related vomiting, all grade: 0 n (%)
  Drug-related weight increased, all grade: 0 n (%)
400 mg BID cohort
  DLT: grade 3 dizziness: 1 patient
400 mg BID/QD, based on proportion of drug-related neurological AEs
  Tolerability as judged by the Safety Review Committee: intolerable
400 mg QD (n=4)
  Drug-related anemia, Grade 1/2: 1 (25) n (%)
  Drug-related anemia, all grades: 1 (25) n (%)
  Drug-related diarrhea, all grade: 1 (25) n (%)
  Drug-related diarrhea, grade 3 or 4: 0 n (%)
  Drug-related dizziness, all grade: 1 (25) n (%)
  Drug-related dizziness, grade 3 or 4: 0 n (%)
  Drug-related esophageal reflux, all grade: 0 n (%)
  Drug-related headache, all grade: 0 n (%)
  Drug-related nausea, all grade: 1 (25) n (%)
  Drug-related nausea, grade 3 or 4: 0 n (%)
  Drug-related paresthesia, all grade: 1 (25) n (%)
  Drug-related paresthesia, grade 3 or 4: 0 n (%)
  Drug-related thrombocytopenia, all grades: 0 n (%)
  Drug-related vomiting, all grade: 0 n (%)
  Drug-related weight increased, all grade: 1 (25) n (%)
  Drug-related weight increased, grade 3 or 4: 0 n (%)
QD, oral
  Recommended phase II dose (RP2D): 300 mg
All cohorts
  Additional patients (beyond DLT) who discontinued owing to AEs: 7 patients
  Dose reduction owing to dizziness: 4 n
  Patients with dose reductions owing to AEs: 11 patients
All cohorts (n=48)
  Patients with dose-limiting toxicities (DLTs): 2 patients
All cohorts (n=48), data cutoff 21 July 2015
  Treatment discontinuation because of AEs: 8 n
All dose cohorts (n=48)
  Drug-related anemia, Grade 1/2: 4 (8) n (%)
  Drug-related anemia, Grade 3: 3 (6) n (%)
  Drug-related anemia, Grade 4: 0 n (%)
  Drug-related anemia, all grades: 7 (15) n (%)
  Drug-related diarrhea, all grade: 7 (15) n (%)
  Drug-related diarrhea, grade 3 or 4: 0 n (%)
  Drug-related dizziness, all grade: 11 (23) n (%)
  Drug-related dizziness, grade 3 or 4: 3 (6) n (%)
  Drug-related esophageal reflux, all grade: 3 (6) n (%)
  Drug-related esophageal reflux, grade 3 or 4: 0 n (%)
  Drug-related headache, all grade: 3 (6) n (%)
  Drug-related headache, grade 3 or 4: 0 n (%)
  Drug-related nausea, all grade: 9 (19) n (%)
  Drug-related nausea, grade 3 or 4: 1 (2) n (%)
  Drug-related paresthesia, all grade: 4 (8) n (%)
  Drug-related paresthesia, grade 3 or 4: 1 (2) n (%)
  Drug-related thrombocytopenia, Grade 1/2: 5 (10) n (%)
  Drug-related thrombocytopenia, Grade 3: 5 (10) n (%)
  Drug-related thrombocytopenia, Grade 4: 3 (6) n (%)
  Drug-related thrombocytopenia, all grades: 13 (27) n (%)
  Drug-related vomiting, all grade: 3 (6) n (%)
  Drug-related vomiting, grade 3 or 4: 0 n (%)
  Drug-related weight increased, all grade: 4 (8) n (%)
  Drug-related weight increased, grade 3 or 4: 0 n (%)
All patients (n=48)
  Drug-related anemia, all grades: 15%
  Drug-related anemia, grade 3/4: 6%
  Drug-related dizziness: 23%
  Drug-related nausea: 19%
  Drug-related thrombocytopenia, all grades: 27%
  Drug-related thrombocytopenia, grade 3/4: 17%
[1]
  Drug-related thrombocytopenia, all grades: 44%
  Drug-related thrombocytopenia, grade 3/4: 38%
[2]
  Drug-related thrombocytopenia, Grade 1/2: 1 (6) n (%)
  Drug-related thrombocytopenia, Grade 3: 3 (19) n (%)
  Drug-related thrombocytopenia, Grade 4: 3 (19) n (%)
  Drug-related thrombocytopenia, all grades: 7 (44) n (%)
[3]
  Drug-related thrombocytopenia, all grades: 19%
  Drug-related thrombocytopenia, grade 3/4: 6%
[4]
  Drug-related thrombocytopenia, Grade 1/2: 4 (13) n (%)
  Drug-related thrombocytopenia, Grade 3: 2 (6) n (%)
  Drug-related thrombocytopenia, Grade 4: 0 n (%)
  Drug-related thrombocytopenia, all grades: 6 (19) n (%)
During the study
  Grade 4 neurologic events: No grade 4 neurologic events
